Compound activity (PubChem BioAssay)
Shown are actives, neighbours in structure and some others; about 1.7% of the full set was active somewhere.
STEP block – inhibitors of human striatal-enriched phosphatase STEP; recombinant STEP, OMFP fluorogenic substrate, fluorescence; inhibition, % at 20 µM; hit rate 0.25% among 360,000; AID 588621;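 active = inhibition at 20 µM, scaled per plate between control wells, above about 37%, limit read from the data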;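 also: 0% = DMSO with enzyme and substrate and 100% = substrate only without enzyme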
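System: isolated STEP enzyme; schedule: 20 min enzyme reaction at room temperature, protected from light; medium: Bis-Tris buffer pH 6.0, 2.5 mM DTT, 0.005% Tween 20; signal: fluorescence, 480/540 nm; dosing: single compound dose of 20 µM, 1% DMSO final; also added: OMFP substrate, 25 µM final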
Scp-1 inhibitor – blocks human Scp-1 phosphatase activity; AID 493091; inhibition, % at 20 µM; Q9GZU7; hit rate 0.88% among 340,000; Recombinant Scp1, phosphopeptide, malachite green phosphate absorbance;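 active = inhibition above about 50% at 20 µM, limit read from the data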;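 also: plate controls were DMSO wells with enzyme for no effect and wells lacking enzyme for full effect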
Target sequence (Q9GZU7 76-261 limits assumed): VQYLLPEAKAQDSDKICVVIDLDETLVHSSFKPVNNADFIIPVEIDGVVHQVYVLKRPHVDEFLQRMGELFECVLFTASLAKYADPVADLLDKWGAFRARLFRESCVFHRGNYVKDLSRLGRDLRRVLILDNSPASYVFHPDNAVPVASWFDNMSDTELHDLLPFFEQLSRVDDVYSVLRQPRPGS
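System: truncated SCP-1 phosphatase (76-261aa); medium: Tris acetate buffer pH 5.5 with MgCl2 and Tween-20; incubation: 45 min room-temperature reaction, 5 min colour, 30 min stabiliser; compound: single 20 µM dose, 1% DMSO; reagent: Phosphorylated 17-residue peptide substrate; read-out: % inhibition at 20 µM; technique: colorimetric free-phosphate detection, absorbance 630 nm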
LMPTP block – LMPTP (human) inhibition. inhibition, % at 20 µM. P24666. recombinant LMPTP-A, OMFP fluorogenic substrate, fluorescence intensity. hit rate 0.22% among 360,000;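 active = compounds that cut the enzyme signal by at least half of the control window in the single-dose screen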;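 also: plate controls were DMSO wells with enzyme plus substrate for no effect and substrate without enzyme for full effect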
Target sequence (P24666 whole entry, looked up): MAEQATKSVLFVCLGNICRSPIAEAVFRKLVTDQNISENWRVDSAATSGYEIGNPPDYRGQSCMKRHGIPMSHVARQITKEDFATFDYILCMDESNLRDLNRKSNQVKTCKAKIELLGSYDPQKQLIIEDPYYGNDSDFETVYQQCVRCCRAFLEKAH
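Test system: LMPTP-A phosphatase enzyme. Amount: LMPTP-A at 0.625 nM final in the reaction. Reagent: OMFP substrate, 400 µM final. Times: 50 min at room temperature. Signal: endpoint fluorescence intensity from OMFP dephosphorylation. Read-out basis: % inhibition. Benchmarks: no-enzyme and uninhibited controls.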
DNMT1 inh – blocks human DNA methyltransferase DNMT1 | hit rate 0.83% among 360,000 | AID 588458 | P26358 | inhibition (reported as % activation of signal), % at 10 µM | DNMT1 molecular beacon, Hinp1I cleavage, fluorescence; in the data active = inhibition above about 50%
SUMO1-SIM PPI – alters human SUMO1 binding to SIM partners; P63165; SUMO1 binding to a labelled peptide, TR-FRET, 1 h; inhibition, % at 20 µM; hit rate 0.33% among 360,000; AID 602429; in the data active = inhibition above about 37%
Target sequence (P63165 whole entry, looked up): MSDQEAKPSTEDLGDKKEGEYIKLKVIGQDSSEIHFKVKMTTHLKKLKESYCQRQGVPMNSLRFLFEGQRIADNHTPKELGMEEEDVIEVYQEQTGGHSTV
DNMT1 confirm – DNMT1 inhibition confirmation, single concentration | DNMT1 molecular beacon HinP1I cleavage, fluorescence | inhibition, % at 10 µM | hit rate 8% among 2,300 | shares compounds with DNMT1 inh;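 active = average inhibition of at least 30% in the single-concentration confirmation test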
Beacon interf – beacon fluorescence artifact counter-screen | DNMT1 molecular beacon spectral interference counterscreen, fluorescence 485/520 | hit rate 1% among 2,300 | shares compounds with DNMT1 inh | activation (fluorescence interference), % at 10 µM | AID 602387;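 active = activation of at least 30% at 10 µM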;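 also: DNMT1 catalytic domain with a HinP1I cleavage step and a FAM/dabcyl DNA beacon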
Numbers without * were called inactive; . = not tested or not shown.

SMILES	STEP block	Scp-1 inhibitor	LMPTP block	DNMT1 inh	SUMO1-SIM PPI	DNMT1 confirm	Beacon interf
O=C(OCC1CCNCC1)c1ccc(F)cc1	0	-4	-1	1	8	.	.
O=C(CSc1nnc(CNC(=O)c2ccc(F)cc2)o1)Nc1nccs1	-1	-6	-1	3	6	.	.
Cn1cc(/C=C(\C#N)C(=O)Nc2cccc([N+](=O)[O-])c2)c2ccccc21	4	-1	4	61*	-3	-3	-3
COc1ccccc1NS(=O)(=O)c1ccc(C)c(NC(=O)C2CCCO2)c1 (configuration not stated)	0	-10	-1	-1	-2	.	.
CC1CCN(C(=O)CSc2nc3c(c(=O)n2C)SC(C)C3)CC1 (configuration not stated)	1	-5	-1	67*	1	7	9
O=C1CN(C(=O)NCC(=O)N[C@H](C(=O)O)c2ccccc2)c2ccccc2N1	-1	3	-2	3	4	.	.
COc1ccc(C(=O)Nc2ccc(C)cn2)c(OC)c1	1	-9	-1	74*	7	1	3
CCCc1cc(=O)[nH]c(SCC(=O)Nc2cccc(S(=O)(=O)N3CCOCC3)c2)n1	2	-5	-1	0	4	.	.
COC(=O)c1ccc(NC(=O)CCN2CCOCC2)cc1	1	-1	-1	92*	-4	2	3
Cc1cc[n+](CC(=O)c2ccc(NC(=O)c3ccccc3)cc2)c2ccccc12	-1	2	8	53*	-23	2	1
O=C(N/N=C1/C(=O)c2cccc3cccc1c23)c1ccc(Cl)cc1	99*	95*	94*	96*	71*	0	-7
CC(=O)c1ccc(C(=O)N2CCCC(CO)(Cc3ccccc3C)C2)s1 (configuration not stated)	4	-9	0	-2	-10	.	.
COc1cc(Cl)c(C)cc1NC(=O)c1ccccc1-n1cnnn1	0	-15	-1	-1	-2	.	.
O=[N+]([O-])c1ccc(/C=C/c2ccc3cccc(O)c3n2)cc1	1	-4	0	67*	-4	9	2
Cc1ccc(OCc2ccc(C(=O)O)o2)cc1C	2	30	-3	2	-5	.	.
COc1ccc(C2c3c(oc4ccccc4c3=O)C(=O)N2CCN2CCOCC2)cc1OC (configuration not stated)	-4	3	-2	2	-11	.	.
O=C(O)c1ccc2c(c1)C(=O)/C(=C\c1ccco1)C2=O	9	54*	3	80*	5	6	0
Cc1ccccc1C1NC(=O)c2ccccc2O1 (configuration not stated)	-7	1	-1	75*	6	4	5
Nc1c(C(=O)NCc2ccccc2)nnn1Cc1ccc(F)cc1	4	-16	1	50*	4	4	6
CCc1nnc2n1N=C(c1ccc(-c3cc(Cl)ccc3Cl)o1)CS2	4	5	6	66*	-5	4	0
Cc1cc(=O)[nH]c(N/N=C/CCc2ccccc2)n1	0	-1	0	56*	-1	4	28
COc1cccc(S(=O)(=O)N(C)C[C@@H]2Oc3cc(Br)ccc3S(=O)(=O)N([C@@H](C)CO)C[C@@H]2C)c1	1	.	-3	83*	1	0	7
C[C@H](NC(=O)c1ncn2c1c(=O)[nH]c1ccccc12)c1ccccc1	0	.	0	7	11	.	.
O=c1oc(-c2ccc(O)c(O)c2)cc2cccc(O)c12	1	1	4	7	-19	.	.
O=C(/C=C/c1ccco1)Nc1cccc(C(=O)Nc2ccccc2C(=O)O)c1	12	58*	4	86*	53*	11	0
SMILES	STEP block	Scp-1 inhibitor	LMPTP block	DNMT1 inh	SUMO1-SIM PPI	DNMT1 confirm	Beacon interf
CCCC1(c2ccccc2)NC(=O)N(CC(=O)NCc2ccc(OC)cc2)C1=O (configuration not stated)	-1	-4	0	-5	3	.	.
Cc1nnc(-c2ccco2)c2cn(-c3cccc(Br)c3)nc12	-4	5	14	91*	6	3	-3
Cc1ccc(S(=O)(=O)c2c(N)n(CCCO)c3nc4ccccc4nc23)cc1	-4	0	4	70*	45*	3	5
Cc1cc(O)c(-c2cc(C(=O)Nc3cccnc3)[nH]n2)cc1C	0	-2	1	-3	2	.	.
COC(=O)c1ccc(CNC(=O)C2CCC(=O)N(CCc3ccccc3)C2)cc1 (configuration not stated)	-1	-2	-1	1	3	.	.
C[C@H](CO)N1C[C@H](C)[C@@H](CN(C)C(=O)Nc2ccccc2)Oc2ccc(NC(=O)C3CC3)cc2C1=O	6	0	-1	9	6	.	.
NC(=O)Cn1c(=O)n(Cc2ccco2)c(=O)c2c3c(sc21)CCCCC3	16	71*	8	83*	12	3	0
COc1ccc(OC)c(NC(=O)Nc2nc(C(N)c3ccccc3Cl)cs2)c1 (configuration not stated)	4	.	-2	-19	-4	.	.
O=C(O)c1cccc(Nc2ccncc2[N+](=O)[O-])c1	-3	-12	-2	1	-32	.	.
CCCCNC(=O)c1ccc(CS(=O)(=O)c2cccc(C(F)(F)F)c2)o1	-1	0	0	0	3	.	.
O=c1/c(=C/c2ccccn2)sc2nc3ccccc3n12	-5	0	4	39	-3	.	.
O=C(/C=C/c1ccco1)c1cccc([N+](=O)[O-])c1	2	30	14	62*	6	3	2
CSc1ccc(/C=C/C(=O)OCC(=O)NC2CCCCCC2)cc1	-2	.	0	65*	-9	1	6
Cc1cccc2sc(NC(=O)C3CCCO3)nc12 (configuration not stated)	-3	13	0	3	-4	.	.
O=C(CCNC(=O)c1ccccc1Cl)NCc1cccnc1	-1	11	-2	1	2	.	.
Cc1ccc(O)c(-c2cc(C(=O)Nc3ccc(S(=O)(=O)N4CC(C)OC(C)C4)cc3)[nH]n2)c1 (configuration not stated)	-4	-7	3	-12	4	.	.
Cc1cccc(NC(=S)N(CCCN2CCOCC2)C(C)c2cc3ccccc3o2)c1C (configuration not stated)	3	-6	-2	54*	2	1	-1
Cc1cc2cc(CNC(=S)NCc3ccccc3)ccc2n1C	5	3	19	77*	-4	2	2
CCOCCCNC(=O)C1CCN(S(=O)(=O)N2CCCC2)CC1	-2	-6	1	72*	1	3	4
